From ChEMBL document CHEMBL2346563, “A series of nonsecosteroidal vitamin D receptor agonists for osteoporosis therapy” (Bioorg Med Chem, 2013)
One block for each compound: values may come before it.

Legend:
Rattus norvegicus [1] = experiment: Prevention of bone mineral density loss in ovariectomized immatured Sprague-Dawley rat osteoporosis model at 320 ng/kg, po once daily for 5 times per week for 4 weeks relative to control; format: functional
How it was run: (§1)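 Female 8-week-old Sprague–Dawley (Crj: CD (SD)) rats, ovariectomized or sham-operated, n = 6 per group. From one day after surgery, oral dosing five times per week for 4 weeks; vehicle was medium-chain triglyceride at 1 mL/kg. Distal femur BMD read by dual-energy X-ray absorptiometry 24 h after the last dose. ΔBMD (%) = (treated − vehicle)/(sham − vehicle) × 100. Mean ± SE.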

Rattus norvegicus [2] = experiment: Toxicity in ovariectomized immatured Sprague-Dawley rat osteoporosis model assessed as effect on serum calcium level at 320 ng/kg, po once daily for 5 times per week for 4 weeks relative to control; format: organism-based; conditions: in vivo, 0.00032 mg/kg, 672 h
How it was run: (§2)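 Ovariectomized female 8-week-old Sprague–Dawley rats, n = 6 per group. Oral dosing five times per week for 4 weeks in medium-chain triglyceride (1 mL/kg). Vehicle-treated OVX and sham rats served as controls. Abdominal aortic blood drawn under ether 24 h after the last dose; serum calcium measured by autoanalyzer. ΔCa (%) = (treated − vehicle)/vehicle × 100. Mean ± SE.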

Rattus norvegicus [3] = experiment: Prevention of bone mineral density loss in ovariectomized immatured Sprague-Dawley rat osteoporosis model at 20 ng/kg, po once daily for 5 times per week for 4 weeks relative to control; format: functional; how it was run: as §1
Rattus norvegicus [4] = experiment: Prevention of bone mineral density loss in ovariectomized immatured Sprague-Dawley rat osteoporosis model at 80 ng/kg, po once daily for 5 times per week for 4 weeks relative to control; format: functional; how it was run: as §1
Rattus norvegicus [5] = experiment: Toxicity in ovariectomized immatured Sprague-Dawley rat osteoporosis model assessed as effect on serum calcium level at 80 ng/kg, po once daily for 5 times per week for 4 weeks relative to control; format: organism-based; conditions: in vivo, 8e-05 mg/kg, 672 h; how it was run: as §2
Rattus norvegicus [6] = experiment: Toxicity in ovariectomized immatured Sprague-Dawley rat osteoporosis model assessed as effect on serum calcium level at 20 ng/kg, po once daily for 5 times per week for 4 weeks relative to control; format: organism-based; conditions: in vivo, 2e-05 mg/kg, 672 h; how it was run: as §2
Rattus norvegicus [7] = experiment: Toxicity in ovariectomized immatured Sprague-Dawley rat osteoporosis model assessed as effect on serum calcium level at 25 ng/kg, po once daily for 5 times per week for 4 weeks relative to control; format: organism-based; conditions: in vivo, 2.5e-05 mg/kg, 672 h; how it was run: as §2
Rattus norvegicus [8] = experiment: Prevention of bone mineral density loss in ovariectomized immatured Sprague-Dawley rat osteoporosis model at 50 ng/kg, po once daily for 5 times per week for 4 weeks relative to control; format: functional; how it was run: as §1
Rattus norvegicus [9] = experiment: Prevention of bone mineral density loss in ovariectomized immatured Sprague-Dawley rat osteoporosis model administered orally once daily for 5 times per week for 4 weeks; format: functional, organism-based; how it was run: as §1
Rattus norvegicus [10] = experiment: Prevention of bone mineral density loss in ovariectomized immatured Sprague-Dawley rat osteoporosis model at 25 ng/kg, po once daily for 5 times per week for 4 weeks relative to control; format: functional; how it was run: as §1
Rattus norvegicus [11] = experiment: Toxicity in ovariectomized immatured Sprague-Dawley rat osteoporosis model assessed as effect on serum calcium level at 50 ng/kg, po once daily for 5 times per week for 4 weeks relative to control; format: organism-based; conditions: in vivo, 5e-05 mg/kg, 672 h; how it was run: as §2
Rattus norvegicus [12] = experiment: Toxicity in ovariectomized matured Sprague-Dawley rat osteoporosis model assessed as effect on serum calcium level at 0.75 to 6 ng/kg, po once daily for 5 times per week for 4 weeks relative to control; format: organism-based; conditions: in vivo, 672 h
How it was run: (§3)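 Female 8-month-old Sprague–Dawley rats, ovariectomized or sham-operated, n = 8 per group. Starting one day post-surgery, oral dosing at 0.75–12 ng/kg, five times per week for 4 weeks; vehicle was MCT at 1 mL/kg. At 24 h after the last dose, aortic blood was taken for serum calcium by autoanalyzer. Distal femur and lumbar spine BMD measured by DXA.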

[13] = Cmax in Sprague-Dawley rat at 100 ug/kg, po; format: ADME, organism-based; parameters: dose 100 ug/kg, route oral; conditions: in vivo, 0.1 mg/kg
How it was run: (§4)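 Male Sprague–Dawley rats, 8 weeks old, fed, n = 3 per route. Single 100 µg/kg dose, iv in ethanol/Tween20/saline (10:2:88) or po in ethanol/MCT (1:9). Blood taken from the jugular vein and centrifuged to plasma. Drug extracted with diethyl ether and quantified by LC-MS/MS. Bioavailability given as F (%).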

[14] = AUC (infinity) in Sprague-Dawley rat at 100 ug/kg, iv; format: ADME, organism-based; parameters: dose 100 ug/kg, time infinity, route intravenous; conditions: plasma, 0.1 mg/kg; how it was run: as §4
Rattus norvegicus [15] = experiment: Toxicity in ovariectomized matured Sprague-Dawley rat osteoporosis model assessed as effect on body weight at 0.75 to 12 ng/kg, po once daily for 5 times per week for 4 weeks; format: organism-based; conditions: in vivo, 672 h
Rattus norvegicus [16] = experiment: Toxicity in ovariectomized immatured Sprague-Dawley rat osteoporosis model assessed as effect on serum calcium level at 40 ng/kg, po once daily for 5 times per week for 4 weeks relative to control; format: organism-based; conditions: in vivo, 4e-05 mg/kg, 672 h; how it was run: as §2
[17] = Oral bioavailability in Sprague-Dawley rat at 100 ug/kg; format: ADME, organism-based; conditions: in vivo, 0.1 mg/kg; how it was run: as §4
[18] = Half life in Sprague-Dawley rat at 100 ug/kg, iv; format: ADME, organism-based; conditions: in vivo, 0.1 mg/kg; how it was run: as §4
Rattus norvegicus [19] = experiment: Prevention of bone mineral density loss in distal femur of ovariectomized matured po dosed Sprague-Dawley rat osteoporosis model administered once daily for 5 times per week for 4 weeks; format: functional, organism-based; how it was run: as §3
Rattus norvegicus [20] = experiment: Toxicity in ovariectomized immatured Sprague-Dawley rat osteoporosis model assessed as effect on serum calcium level at 10 ng/kg, po once daily for 5 times per week for 4 weeks relative to control; format: organism-based; conditions: in vivo, 1e-05 mg/kg, 672 h; how it was run: as §2
[21] = Total clearance in Sprague-Dawley rat at 100 ug/kg, iv; format: ADME, organism-based; conditions: in vivo, 0.1 mg/kg; how it was run: as §4
Rattus norvegicus [22] = experiment: Toxicity in ovariectomized matured Sprague-Dawley rat osteoporosis model assessed as effect on serum calcium level at 12 ng/kg, po once daily for 5 times per week for 4 weeks relative to control; format: organism-based; conditions: in vivo, 1.2e-05 mg/kg, 672 h; how it was run: as §3
[23] = Genotoxicity in micronucleus (unknown origin) by micronucleus assay
[24] = AUC (infinity) in Sprague-Dawley rat at 100 ug/kg, po; format: ADME, organism-based; parameters: dose 100 ug/kg, time infinity, route oral; conditions: plasma, 0.1 mg/kg; how it was run: as §4
[25] = Half life in Sprague-Dawley rat at 100 ug/kg, po; format: ADME, organism-based; conditions: in vivo, 0.1 mg/kg; how it was run: as §4
[26] = Volume of distribution at steady state in Sprague-Dawley rat at 100 ug/kg, iv; format: ADME, organism-based; conditions: in vivo, 0.1 mg/kg, read-out: Vdss; how it was run: as §4
Rattus norvegicus [27] = experiment: Prevention of bone mineral density loss in ovariectomized immatured Sprague-Dawley rat osteoporosis model at 40 ng/kg, po once daily for 5 times per week for 4 weeks relative to control; format: functional; how it was run: as §1
[28] = Mean residence time in Sprague-Dawley rat at 100 ug/kg, iv; format: ADME, organism-based; conditions: in vivo, 0.1 mg/kg; how it was run: as §4
[29] = Mean residence time in Sprague-Dawley rat at 100 ug/kg, po; format: ADME, organism-based; conditions: in vivo, 0.1 mg/kg; how it was run: as §4
Rattus norvegicus [30] = experiment: Prevention of bone mineral density loss in ovariectomized immatured Sprague-Dawley rat osteoporosis model at 10 ng/kg, po once daily for 5 times per week for 4 weeks relative to control; format: functional; how it was run: as §1
Salmonella typhimurium = experiment: Genotoxicity in Salmonella typhimurium by Ames test; format: toxicity, organism-based; conditions: salmonella enterica subsp. enterica serovar typhimurium
Rattus norvegicus [31] = experiment: Toxicity in ovariectomized immatured Sprague-Dawley rat osteoporosis model assessed as effect on serum calcium level at 30 ng/kg, po once daily for 5 times per week for 4 weeks relative to control; format: organism-based; conditions: in vivo, 3e-05 mg/kg, 672 h; how it was run: as §2
Rattus norvegicus [32] = experiment: Prevention of bone mineral density loss in ovariectomized immatured Sprague-Dawley rat osteoporosis model at 30 ng/kg, po once daily for 5 times per week for 4 weeks relative to control; format: functional; how it was run: as §1

Structure (SMILES): C=C1/C(=C\C=C2/CCC[C@]3(C)[C@@H]([C@H](C)CCCC(C)(C)O)CC[C@@H]23)C[C@@H](O)C[C@@H]1O [CALCITRIOL]
Activity (Rattus norvegicus [1]): 58% | Activity (Rattus norvegicus [2]): 5.1% | Activity (Rattus norvegicus [3]): 4% | Activity (Rattus norvegicus [4]): 53% | Activity (Rattus norvegicus [5]): 2.5% | Activity (Rattus norvegicus [6]): 2.5%

Structure (SMILES): CCC(O)(/C=C/c1ccc(C(CC)(CC)c2ccc(-c3ccc(CC(=O)O)cc3)c(C)c2)cc1C)CC
Activity (Rattus norvegicus [7]): 0.7% | Activity (Rattus norvegicus [8]): 81% | Activity (Rattus norvegicus [9]): Dose-dependent effect | Activity (Rattus norvegicus [10]): 42% | Activity (Rattus norvegicus [11]): 8.7%

Structure (SMILES): CCC(CC)(c1ccc(/C=C/C(O)(C(F)(F)F)C(F)(F)F)c(C)c1)c1ccc(-c2ccc(CC(=O)O)c(F)c2)c(C)c1
Activity (Rattus norvegicus [9]): Dose-dependent effect

Cmax [13]: 54 ng/mL | AUC(0-inf) [14]: 1130 ng·h/mL | bioavailability [17]: 95.1% | half-life [18]: 8.5 h | clearance [21]: 1.51 mL/min/kg | AUC(0-inf) [24]: 1650 ng·h/mL | half-life [25]: 17.6 h | Vd [26]: 0.99 L/kg | MRT [28]: 11.2 h | MRT [29]: 28.3 h
Structure (SMILES): CCC(O)(/C=C/c1ccc(C(CC)(CC)c2ccc(-c3ccc(CC(=O)O)cn3)c(C)c2)cc1C)CC
Activity (Rattus norvegicus [12]): Non-toxic | Activity (Rattus norvegicus [15]): Non-toxic | Activity (Rattus norvegicus [16]): 8.4% | Activity (Rattus norvegicus [3]): 172% | Activity (Rattus norvegicus [19]): Dose-dependent effect | Activity (Rattus norvegicus [20]): -2.9% | Activity (Rattus norvegicus [22]): Toxic | Activity [23]: Non-toxic | Activity (Rattus norvegicus [27]): 198% | Activity (Rattus norvegicus [30]): 122% | Activity (Rattus norvegicus [6]): 2.2% | Activity (Salmonella typhimurium): Non-toxic

Structure (SMILES): CCC(CC)(c1ccc(/C=C/C(O)(C(F)(F)F)C(F)(F)F)c(C)c1)c1ccc(-c2ccc(CC(=O)O)cc2)c(C)c1
Activity (Rattus norvegicus [31]): 6.9% | Activity (Rattus norvegicus [9]): Dose-dependent effect | Activity (Rattus norvegicus [20]): 0.6% | Activity (Rattus norvegicus [30]): 47% | Activity (Rattus norvegicus [32]): 89%
